By MIC is commonly meant the lowest concentration that inhibits growth of the organism.

Data on 3 molecules can be found in ChEMBL document CHEMBL3286367, “Synthesis of new class of spirocarbocycle derivatives by multicomponent domino reaction and their evaluation for antimicrobial, anticancer activity and molecular docking studies” (2014).

Assay [1] has as its system Micrococcus luteus. The assay is described as follows: Antimicrobial activity against Micrococcus luteus MTCC 106 assessed as absence of visible growth after 48 to 72 hrs. Type of assay: functional.
The subject of assay [2] is Staphylococcus aureus. Nature of the assay: Antimicrobial activity against methicillin-resistant Staphylococcus aureus assessed as absence of visible growth after 48 to 72 hrs. Type of assay: functional. In outline: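 Broth two-fold serial dilution in 96-well plates, 1000 to 7.81 µg/mL, compound dissolved in DMSO (2%). Inoculum grown in Mueller Hinton broth 24 h at 37°C. Streptomycin positive control. 5 µl of tested broth plated on MHA; MIC is the lowest concentration inhibiting visible growth on agar.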

The subject of assay [3] is Klebsiella pneumoniae. Nature of the assay: Antimicrobial activity against Klebsiella pneumonia MTCC 109 assessed as absence of visible growth after 24 hrs.
Assay [4] relates to A549. Nature of the assay: Anticancer activity against human A549 cells assessed as cell growth inhibition at 5 ug/ml by MTT assay. Format: functional. Particulars: read-out: GI. Summed up: (§1)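 A549 cells kept in DMEM with 10% FBS, 2 mM L-glutamine, penicillin/streptomycin, pH 7.2. Seeded at 5000 cells/well in medium with compound at 5–50 µg/mL. Grown at 37 °C, 5% CO2. Medium then replaced by 1 mg/mL MTT for 4 h and formazan dissolved in DMSO. Absorbance read at 540 nm; three replicate experiments.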
For orientation: Formazan colour is commonly taken as a measure of viable cells.

The subject of assay [5] is Proteus vulgaris. Nature of the assay: Antimicrobial activity against Proteus vulgaris MTCC 1771 assessed as absence of visible growth after 48 to 72 hrs. Format: functional.
Assay [6] deals with Salmonella typhimurium. Nature of the assay: Antimicrobial activity against Salmonella typhimurium MTCC 1251 assessed as zone of inhibition at 1 mg/disc after 24 hrs incubation by disc diffusion assay. Format: functional, Salmonella enterica subsp. enterica serovar Typhimurium. In outline: (§2)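 Inocula grown in Mueller Hinton broth for 24 h at 37 °C and swabbed onto Mueller Hinton agar. Discs carried 1 mg compound each and stood 30 min at room temperature before 24 h incubation at 37 °C. Solvent as negative control. Inhibition zones recorded in mm; experiment done twice.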
In general terms: Agar diffusion results depend on both activity and mobility in agar.

Assay [7] concerns A549. The assay is described as follows: Anticancer activity against human A549 cells assessed as cell growth inhibition at 10 ug/ml by MTT assay. To be noted: read-out: GI. Type of assay: functional. In outline:
as §1

Assay [8] deals with Staphylococcus epidermidis. The assay is described as follows: Antimicrobial activity against Staphylococcus epidermidis MTCC 3615 assessed as zone of inhibition at 1 mg/disc after 24 hrs incubation by disc diffusion assay. Type of assay: functional. Summed up: as §2
The subject of assay [9] is Klebsiella aerogenes. The assay is described as follows: Antimicrobial activity against Enterobacter aerogenes MTCC 111 assessed as zone of inhibition at 1 mg/disc after 24 hrs incubation by disc diffusion assay. Type of assay: functional. Summed up: as §2
In assay [10] the test system is Shigella flexneri. Nature of the assay: Antimicrobial activity against Shigella flexneri MTCC 1457 assessed as zone of inhibition at 1 mg/disc after 24 hrs incubation by disc diffusion assay. Type of assay: functional. Summed up:
as §2

In assay [11] the test system is Staphylococcus epidermidis. The assay is described as follows: Antimicrobial activity against Staphylococcus epidermidis MTCC 3615 assessed as absence of visible growth after 24 hrs.
For assay [12], the system named is Proteus vulgaris. The assay is described as follows: Antimicrobial activity against Proteus vulgaris MTCC 1771 assessed as zone of inhibition at 1 mg/disc after 24 hrs incubation by disc diffusion assay. Type of assay: functional. In outline:
as §2

The subject of assay [13] is Staphylococcus aureus. The assay is described as follows: Antimicrobial activity against Staphylococcus aureus MTCC 96 assessed as absence of visible growth after 48 to 72 hrs. Type of assay: functional.
For assay [14], the system named is Klebsiella pneumoniae. The assay is described as follows: Antimicrobial activity against Klebsiella pneumonia MTCC 109 assessed as zone of inhibition at 1 mg/disc after 24 hrs incubation by disc diffusion assay. Type of assay: functional. Summed up:
as §2

For another assay, the system named is Candida albicans. The assay is described as follows: Antifungal activity against Candida albicans MTCC 227 assessed as zone of inhibition at 1 mg/disc after 48 hrs incubation by disc diffusion assay. Format: functional. In outline: (§3)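 Disc diffusion on Mueller Hinton agar with swabbed cultures, 1 mg compound per disc. Discs stood 30 min at room temperature for diffusion, then plates incubated 48 h at 28 °C. Solvent as negative control. Yeast pre-grown in Sabouraud dextrose broth at 28 °C for 48-72 h; filamentous fungal spores came from SDA slants grown 10 days at 28 °C. Zone diameters in mm; run twice.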

Assay [15] relates to Klebsiella aerogenes. Nature of the assay: Antimicrobial activity against Enterobacter aerogenes MTCC 111 assessed as absence of visible growth after 48 to 72 hrs. Type of assay: functional.
Assay [16] relates to A549. Nature of the assay: Anticancer activity against human A549 cells assessed as cell growth inhibition at 30 ug/ml by MTT assay. Type of assay: functional. Particulars: read-out: GI. Summed up: as §1
The subject of assay [17] is Staphylococcus aureus. Nature of the assay: Antimicrobial activity against methicillin-resistant Staphylococcus aureus assessed as zone of inhibition at 1 mg/disc after 24 hrs incubation by disc diffusion assay. Format: functional. In outline:
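Inoculum grown in Mueller Hinton broth 24 h at 37°C, swabbed onto Mueller Hinton agar and dried 10 min. Discs loaded at 1 mg/disc, then 30 min at room temperature for diffusion. Plates incubated 24 h at 37°C. Solvent negative control; streptomycin positive control. Zone of inhibition read in mm; experiment done twice.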

The test system of the next assay is Malassezia pachydermatis. The assay is described as follows: Antifungal activity against Malassezia pachydermatis assessed as zone of inhibition at 1 mg/disc after 48 hrs incubation by disc diffusion assay. Type of assay: functional. In outline: as §3
Assay [18] relates to Salmonella typhimurium. The assay is described as follows: Antimicrobial activity against Salmonella typhimurium MTCC 1251 assessed as absence of visible growth after 48 to 72 hrs. Type of assay: functional, Salmonella enterica subsp. enterica serovar Typhimurium. Particulars: Salmonella enterica.
Assay [19] relates to Staphylococcus aureus. The assay is described as follows: Antimicrobial activity against Staphylococcus aureus MTCC 96 assessed as zone of inhibition at 1 mg/disc after 24 hrs incubation by disc diffusion assay. Format: functional. Summed up:
as §2

For assay [20], the system named is A549. Nature of the assay: Anticancer activity against human A549 cells assessed as cell growth inhibition at 50 ug/ml by MTT assay. Type of assay: functional. Particulars: read-out: GI. In outline:
as §1

The subject of assay [21] is Shigella flexneri. The assay is described as follows: Antimicrobial activity against Shigella flexneri MTCC 1457 assessed as absence of visible growth after 48 to 72 hrs. Type of assay: functional.
The subject of assay [22] is A549. Nature of the assay: Anticancer activity against human A549 cells assessed as cell growth inhibition at 20 ug/ml by MTT assay. Particulars: read-out: GI. Format: functional. In outline: as §1
Assay [23] concerns A549. The assay is described as follows: Anticancer activity against human A549 cells assessed as cell growth inhibition at 40 ug/ml by MTT assay. Format: functional. To be noted: read-out: GI. Summed up: as §1
Assay [24] concerns Micrococcus luteus. Nature of the assay: Antimicrobial activity against Micrococcus luteus MTCC 106 assessed as zone of inhibition at 1 mg/disc after 24 hrs incubation by disc diffusion assay. Type of assay: functional. Summed up: as §2
The test system of assay [25] is Staphylococcus aureus. The assay is described as follows: Antimicrobial activity against Staphylococcus aureus MTCC 96 assessed as absence of visible growth after 24 hrs.
Assay [26] concerns Shigella flexneri. The assay is described as follows: Antimicrobial activity against Shigella flexneri MTCC 1457 assessed as absence of visible growth after 24 hrs.
In assay [27] the test system is Staphylococcus epidermidis. The assay is described as follows: Antimicrobial activity against Staphylococcus epidermidis MTCC 3615 assessed as absence of visible growth after 48 to 72 hrs. Type of assay: functional.
The subject of assay [28] is Klebsiella pneumoniae. The assay is described as follows: Antimicrobial activity against Klebsiella pneumonia MTCC 109 assessed as absence of visible growth after 48 to 72 hrs. Format: functional.
The subject of assay [29] is Proteus vulgaris. Nature of the assay: Antimicrobial activity against Proteus vulgaris MTCC 1771 assessed as absence of visible growth after 24 hrs.

In brackets after ≈: the same amount, converted by molar mass. Activity calls are given as the source filed them. The calls are words filed in the database; no cut-off is given here.

With `Cc1ccc([C@H]2[C@@H]3CCCCC=C3C(C#N)=C(N)C23C(=O)c2ccccc2C3=O)cc1` (relative stereo), the MIC in the assay on Micrococcus luteus [1] stood at 250 µg/mL (≈ 612 µM); in the assay on Staphylococcus aureus [2] it was 125 µg/mL (≈ 306 µM); with Klebsiella pneumoniae [3], 62.5 µg/mL (≈ 153 µM); in the assay with Proteus vulgaris [5], 62.5 µg/mL (≈ 153 µM); in assay [11], 250 µg/mL (≈ 612 µM); in the assay on Staphylococcus aureus [13], 250 µg/mL (≈ 612 µM). Further, the minimal inhibitory concentration (MIC) is 125 µg/mL (≈ 306 µM) in the assay with Klebsiella aerogenes [15], 125 µg/mL (≈ 306 µM) with Salmonella typhimurium [18] and 62.5 µg/mL (≈ 153 µM) in the assay on Shigella flexneri [21]. Further, the inhibition of growth at 5 µg/mL with A549 [4] was determined as 3.7%. For the same molecule, the “inhibition zone (IZ)” value was determined as 19 mm in the assay on Salmonella typhimurium [6]; 16 mm in [8]; 18 mm with Klebsiella aerogenes [9]; 23 mm in the assay on Shigella flexneri [10]; 22 mm with Proteus vulgaris [12]; 20 mm in the assay with Klebsiella pneumoniae [14]. The “inhibition zone (IZ)” value was determined as 10 mm in the assay on Candida albicans; 17 mm with Staphylococcus aureus [17]; 10 mm with Malassezia pachydermatis; 13 mm in the assay with Staphylococcus aureus [19]; 10 mm with Micrococcus luteus [24]. For the same molecule, the inhibition of growth at 10 µg/mL in the assay on A549 [7] amounted to 10.5%. The inhibition of growth at 30 µg/mL with A549 [16] was found to be 30.8%. The inhibition of growth at 50 µg/mL in the assay with A549 [20] came out at 59.6%. In the assay on A549 [22], the inhibition of growth at 20 µg/mL was determined as 18.6%. Also, in the assay on A549 [23], the inhibition of growth at 40 µg/mL is 46.6%.
For `N#CC1=C(N)[C@]2(C(=O)Nc3ccccc32)[C@@H](c2ccc(Cl)cc2)[C@@H]2CCCC=C12`, the MIC in the assay with Micrococcus luteus [1] was found to be 1000 µg/mL (≈ 2490 µM); in the assay with Klebsiella pneumoniae [3], 125 µg/mL (≈ 311 µM); in the assay on Proteus vulgaris [5], 125 µg/mL (≈ 311 µM); in the assay with Shigella flexneri [26], 250 µg/mL (≈ 622 µM); with Klebsiella aerogenes [15], 250 µg/mL (≈ 622 µM); in the assay with Salmonella typhimurium [18] it was 250 µg/mL (≈ 622 µM). For the same molecule, in [27], the minimum inhibitory concentration (MIC) is 250 µg/mL (≈ 622 µM). Further, the inhibition entry with Staphylococcus aureus [2], in the assay with Staphylococcus aureus [25], in the assay with Staphylococcus aureus [17] and in the assay on Staphylococcus aureus [19] was “inactive” each time. Also, the “inhibition zone (IZ)” value came out at 12 mm in the assay on Salmonella typhimurium [6]; 13 mm in assay [8]; 10 mm with Klebsiella aerogenes [9]; 10 mm with Shigella flexneri [10]; 17 mm in the assay with Proteus vulgaris [12]; 16 mm in the assay on Klebsiella pneumoniae [14]. The “inhibition zone (IZ)” value with Candida albicans is 9 mm; in the assay with Malassezia pachydermatis, 11 mm; in the assay on Micrococcus luteus [24], 9 mm.
`N#CC1=C(N)[C@]2(C(=O)Nc3ccccc32)[C@@H](c2cccc3ccccc23)[C@@H]2CCCC=C12`: the MIC is 250 µg/mL (≈ 599 µM) with Micrococcus luteus [1]; 125 µg/mL (≈ 299 µM) in the assay with Klebsiella pneumoniae [28]; 500 µg/mL (≈ 1200 µM) in the assay on Shigella flexneri [26]; 125 µg/mL (≈ 299 µM) in the assay with Klebsiella aerogenes [15]; 250 µg/mL (≈ 599 µM) in the assay on Salmonella typhimurium [18]; 125 µg/mL (≈ 299 µM) in assay [27]. In addition, the inhibition entry in the assay with Staphylococcus aureus [2], in the assay with Proteus vulgaris [12], in the assay with Candida albicans, with Staphylococcus aureus [25], in the assay with Proteus vulgaris [29] and in the assay on Staphylococcus aureus [17] was “inactive” throughout. Besides, the inhibition result with Staphylococcus aureus [19] is “inactive”. The “inhibition zone (IZ)” value with Salmonella typhimurium [6] was found to be 14 mm; in assay [8] it was 15 mm; in the assay on Klebsiella aerogenes [9], 18 mm; in the assay with Shigella flexneri [10] it was 12 mm; in the assay with Klebsiella pneumoniae [14] it was 16 mm; with Malassezia pachydermatis it was 9 mm. In addition, in the assay on Micrococcus luteus [24], the “inhibition zone (IZ)” value is reported as 10 mm.
